# Calls of active or inactive are those of the source. The rule behind the calls is not given here.
# Assays:
# [1] = test system: Myzus persicae; experiment: Insecticidal activity against Myzus persicae (green peach aphid) at 25 degC; format: functional; details: read-out: LD50 (the source's name)
# [2] = test system: Myzus persicae; experiment: Insecticidal activity against Myzus persicae (green peach aphid) measured in field test; format: functional, organism-based
# In short: (§1)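 Field trials against aphids in northern, middle and southern China used 10% WP and 20% SC formulations. The design was a randomized complete block with five treatments, applied with a hand sprayer. Untreated cabbage or rice served as the control, and imidacloprid 10% WP was the reference.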
# [3] = test system: Brevicoryne brassicae; experiment: Insecticidal activity against Brevicoryne brassicae (cabbage aphids) measured in field test; format: functional, organism-based; in short: as §1
Compound,LC50 [1] [µg/mL],Activity [2],Activity [3]
CC(C)/C=N/N(Cc1ccc(Cl)nc1)/C(N)=N/[N+](=O)[O-],92.5,Active,Active
N/C(=N\[N+](=O)[O-])N(Cc1ccc(Cl)nc1)/N=C/c1ccccc1[N+](=O)[O-],357,Active,Active
CCCCN(/N=C/c1ccc(C)cc1)/C(N)=N/[N+](=O)[O-],1080,Active,Active
CCC/C=N/N(Cc1ccc(Cl)nc1)/C(N)=N/[N+](=O)[O-],21,Active,Active
C=CCN(/N=C/c1ccc(C)cc1)/C(N)=N/[N+](=O)[O-],744,Active,Active
C=CCN(/N=C/CCCC)/C(N)=N/[N+](=O)[O-],400,Active,Active
CC/C=N/N(CCC)/C(N)=N/[N+](=O)[O-],283,Active,Active
CC/C=N/N(CC)/C(N)=N/[N+](=O)[O-],523,Active,Active
CCCCN(/N=C/c1ccccc1)/C(N)=N/[N+](=O)[O-],1800,Active,Active
C=CCN(/N=C/c1ccccc1Cl)/C(N)=N/[N+](=O)[O-],362,Active,Active
CCCCCC/C=N/N(Cc1ccc(Cl)nc1)/C(N)=N/[N+](=O)[O-],25.5,Active,Active
N/C(=N\[N+](=O)[O-])N(Cc1ccc(Cl)nc1)/N=C/c1ccc(F)cc1,1450,Active,Active
CCC/C=N/N(CCCC)/C(N)=N/[N+](=O)[O-],367,Active,Active
CCN(/N=C/c1ccc(C)cc1)/C(N)=N/[N+](=O)[O-],1020,Active,Active
N/C(=N\[N+](=O)[O-])N(Cc1ccc(Cl)nc1)/N=C/c1ccco1,345,Active,Active
O=[N+]([O-])/N=C1\NCCN1Cc1ccc(Cl)nc1 [IMIDACLOPRID],24.2,Active,Active
CCCC/C=N/N(Cc1ccc(Cl)nc1)/C(N)=N/[N+](=O)[O-] [GUADIPYR],25.3,Active,Active
C=C/C=N/N(CCCC)/C(N)=N/[N+](=O)[O-],328,Active,Active
CCCCN(/N=C/c1cccc(OC)c1)/C(N)=N/[N+](=O)[O-],1800,Active,Active
COc1ccc(/C=N/N(Cc2ccccc2)/C(N)=N/[N+](=O)[O-])cc1,3840,Active,Active
